From ChEMBL document CHEMBL1126057, “Highly water-soluble lipophilic prodrugs of the anti-HIV nucleoside analogue 2',3'-dideoxycytidine and its 3'-fluoro derivative” (J Med Chem, 1992) come the findings set out here.

In brackets after ≈: the same amount, converted by molar mass. Where only a bound is given, the exact number is not on record here.

Data set [1] in a line: Water solubility of the compound. The format is ADME. To be noted: read-out: S. In a few lines: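 Solubility in double-distilled water at room temperature, in mg/mL.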
Data set [2] is described as follows: pKa value of the compound. The format is physicochemical. In outline:
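pKa determined by UV spectroscopy at room temperature.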

Data set [3] relates to CCRF-CEM. Briefly: The compound was tested for the antiviral activity against HIV from CEM-IW human lymphocyte,. The format is functional. To be noted: read-out: ED50 (the source's name). In a few lines: (§1)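 CEM-IW human lymphocytes in culture; reduction of HIV cytopathic effect. Value is the concentration (µM) producing 50% antiviral effect.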
Data set [4] deals with CCRF-CEM. Briefly: The compound was tested for the cytotoxicity against HIV from CEM-IW human lymphocyte. In kind it is functional, cell-based. In outline:
(§2)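 Cytotoxicity in the same cell cultures as the antiviral assays, measured as 50% growth inhibition by tetrazolium dye assay. Value is the concentration (µM) producing 50% cytotoxicity.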

A short description of data set [5]: The compound was tested for the antiviral activity against Rauscher murine leukemia virus. In kind it is functional. The conditions noted are these: Mus musculus; read-out: ED50 (the source's name). In outline:
(§3)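 UV-XC plaque reduction assay for Rauscher murine leukemia virus in SC-1 cells in culture, in vitro. Value is the concentration (µM) producing 50% antiviral effect.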

Data set [6] in a line: The compound was tested for the cytotoxicity against Rauscher murine leukemia virus. The format is functional, Mus musculus. In a few lines: as §2
A short description of data set [7]: Partition coefficient (P). The conditions noted are these: octanol/water.
Data set [8] is described as follows: Half-life in potassium phosphate buffered saline(PBS) at 37 degree C. In kind it is ADME. In a few lines: (§4)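 Prodrug at 5 × 10^-5 M in PBS, pH 7.4, incubated at 37 °C. A317 read at regular intervals. Pseudo-first-order rate constant taken from the slope of ln(absorbance) vs time, then converted to t1/2.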
Data set [9] can be described thus: Half-life in potassium phosphate buffered saline (PBS) at 37 degree C. In kind it is ADME. In outline:
as §4

A short description of data set [10]: Half-life in 10% serum solution at 37 degree C. In kind it is ADME, cell-free. In outline:
(§5)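 Diisopropylamino prodrugs diluted from 10^-2 M stock into human serum, made up with buffer to 10% or 20% serum, or mixed with serum to 90% serum. Incubated at 37 °C; 50-µL aliquots withdrawn at intervals, diluted with buffer, A317 read. Half-life taken from the pseudo-first-order rate constant, i.e. the slope of ln(absorbance) vs time.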

Data set [11] can be described thus: Half-life in 1N HCl at 37 degree C. The format is ADME. In outline:
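Diisopropylamino prodrugs at 5 × 10^-5 M in 1 N HCl at 37 °C. Absorbance at 317 nm recorded at regular intervals. ln(absorbance) vs time plotted; slope gives the pseudo-first-order hydrolysis rate constant, from which t1/2 was calculated.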

The nature of data set [12]: Half-life in 20% serum solution at 37 degree C. In kind it is ADME, cell-free. In outline:
as §5

Data set [13] in a line: Half-life in 90% serum solution at 37 degree C. In kind it is ADME, cell-free. In a few lines: as §5
Data set [14] is described as follows: The compound was tested for the antiviral activity against Rauscher murine leukemia virus in SC-1 cells. In kind it is functional. The conditions noted are these: Mus musculus, read-out: ED50 (the source's name). In a few lines:
as §3

The nature of data set [15]: The compound was tested for the cytotoxicity in SC-1 cells. To be noted: Mus musculus.
Data set [16] relates to CCRF-CEM. As to the kind of experiment: The compound was tested for the antiviral activity against HIV from CEM-IW human lymphocyte. The conditions noted are these: read-out: ED50 (the source's name). The format is functional. In a few lines:
as §1

Data set [17] in a line: Half-life in potassium phosphate buffered saline (PBS) at 37 degree C(0% serum solution). In kind it is ADME. In a few lines: as §4

As usually defined, the pKa is the negative logarithm of the acid dissociation constant. High values mean a weaker acid or stronger base, low ones a stronger acid or weaker base. Broadly, the IC50 is the concentration needed to halve the response being measured. Low values mean greater potency, high ones weaker potency. In the case of `Nc1ccn(C2CC(F)C(CO)O2)c(=O)n1` (stereo unspecified), the solubility in data set [1] came out at 15 mg/mL (≈ 65.4 mM). In data set [2], this compound showed a pKa of 4.22. Further, the values for the EC50 in [3] and in data set [5] were 0.16 µM and 158 µM, respectively. The figures for the half-inhibitory concentration (IC50) in [4] and in data set [6] were over 3200 µM and over 1000 µM, respectively. In data set [7], this compound registered a P of -0.893.

One may read the half-life as how long it takes for the measured level to halve. A high value points to slow loss. As to `CCN(/C=N\c1ccn(C2CCC(CO)O2)c(=O)n1)CC` (stereo unspecified), the half-life in data set [8] is 8.67 h. In [7], this compound gave a P of -0.059.

The compound `CN(C)/C=N\c1ccn(C2CCC(CO)O2)c(=O)n1` (stereo unspecified) had a half-life in data set [9] of 3.8 h. In addition, the P in data set [7] was -0.951.

In data set [8], `O=c1nc(/N=C\N2CCOCC2)ccn1C1CC(F)C(CO)O1` (stereo unspecified) showed a half-life of 3.74 h. In data set [7], this compound had a P of -0.676.

Regarding `CCCN(/C=N\c1ccn(C2CC(F)C(CO)O2)c(=O)n1)CCC` (stereo unspecified), the half-life in data set [8] is 15.6 h.

As to `CC(C)N(/C=N\c1ccn(C2CC(F)C(CO)O2)c(=O)n1)C(C)C` (stereo unspecified), the half-life is 52.4 h in [10]; 5.8 h in data set [11]; 52.1 h in data set [8]; 56.5 h in [12]; 86.7 h in data set [13]. In data set [1], the solubility is 25 mg/mL (≈ 73.4 mM). Moreover, the pKa in data set [2] was determined as 5.13. In addition, the EC50 in [3] is 0.675 µM; in data set [14], 518 µM. In addition, the IC50 in data set [4] was over 200 µM; in data set [15], over 1000 µM.

In turn, `O=c1nc(/N=C\N2CCCC2)ccn1C1CC(F)C(CO)O1` (stereo unspecified) showed a half-life in data set [8] of 2.57 h. In data set [7], the P is -0.162.

Compound `O=c1nc(/N=C\N2CCCCC2)ccn1C1CC(F)C(CO)O1` (stereo unspecified) gave a half-life in [8] of 6.3 h. This compound also displayed a P in [7] of 0.358.

As to `CN(C)/C=N\c1ccn(C2CC(F)C(CO)O2)c(=O)n1` (stereo unspecified), the half-life in data set [8] was 4.66 h. Besides, the IC50 in data set [4] is over 200 µM; in data set [15] it was over 1000 µM. The EC50 in data set [14] was 214 µM; in [16], 0.23 µM. This compound also showed a P in data set [7] of -0.64.

In turn, `CCN(/C=N\c1ccn(C2CC(F)C(CO)O2)c(=O)n1)CC` (stereo unspecified) displayed a half-life in [8] of 10.2 h. The P in data set [7] was found to be 0.227.

In turn, `O=c1nc(/N=C\N2CCOCC2)ccn1C1CCC(CO)O1` (stereo unspecified) gave a half-life in [8] of 3.92 h. Also, in data set [7], the P is -0.967.

Consider `CC(C)N(/C=N\c1ccn(C2CCC(CO)O2)c(=O)n1)C(C)C` (stereo unspecified), for which the half-life in data set [10] is 47.3 h; in data set [11], 3.9 h; in [17], 47.5 h; in data set [12] it was 51.2 h; in data set [13] it was 65.6 h. For the same compound, in data set [1], the solubility is over 300 mg/mL. The same compound registered a pKa in data set [2] of 5.28. The EC50 in data set [3] came out at 0.065 µM; in [5], 20.6 µM. The 50% inhibitory concentration (IC50) was over 200 µM in [4] and over 1000 µM in data set [6]. The P in data set [7] was 0.724.

As for `CCCN(/C=N\c1ccn(C2CCC(CO)O2)c(=O)n1)CCC` (stereo unspecified), the half-life in data set [8] is 13.1 h. The P in [7] was 0.948.

The compound `O=c1nc(/N=C\N2CCCCC2)ccn1C1CCC(CO)O1` (stereo unspecified) had a half-life in [8] of 6.4 h. The compound also came in with a P in data set [7] of 0.057.

In data set [8], `O=c1nc(/N=C\N2CCCC2)ccn1C1CCC(CO)O1` (stereo unspecified) had a half-life of 2.13 h. Besides, in [7], the P was -0.467.

Regarding `Nc1ccn([C@H]2CC[C@@H](CO)O2)c(=O)n1` [ZALCITABINE], the solubility in data set [1] turned out to be 78 mg/mL (≈ 369 mM). This compound gave a pKa in data set [2] of 4.42. Also, the EC50 in data set [5] is 2.2 µM. Besides, in data set [6], the IC50 was over 1000 µM.
